Test [1] addresses T1, Type-2 angiotensin II receptor (Rattus norvegicus, UniProt P35351).
T1 sequence (P35351 whole entry): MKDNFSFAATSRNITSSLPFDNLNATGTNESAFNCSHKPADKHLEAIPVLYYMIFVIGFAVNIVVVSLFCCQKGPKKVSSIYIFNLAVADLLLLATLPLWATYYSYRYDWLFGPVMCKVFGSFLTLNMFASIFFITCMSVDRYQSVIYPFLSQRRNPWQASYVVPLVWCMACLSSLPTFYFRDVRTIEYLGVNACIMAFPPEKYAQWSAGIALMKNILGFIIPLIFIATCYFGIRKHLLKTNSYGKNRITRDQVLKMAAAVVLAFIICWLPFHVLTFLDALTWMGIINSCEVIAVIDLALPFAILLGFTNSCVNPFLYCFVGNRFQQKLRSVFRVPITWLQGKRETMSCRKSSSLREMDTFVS
Briefly: Inhibition of [125I]-[Sar1,Ile8]Ang II binding at rat angiotensin II (type 2) receptor. In short, it runs like this:
(§1)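 AT2 binding uses rat isolated adrenal membrane homogenates with 10^-6 M losartan present. [125I][Sar1,Ile8]Ang II is the radioligand, and IC50 is 50% displacement of total specifically bound label. Duplicate determinations include DuP 753 and saralasin as internal standards. Intraassay variability 5%, interassay 20%.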

The target in test [2] is T2, Angiotensin II receptor (Rattus norvegicus) (UniProt P29089+P25095+P35351). Briefly: Ratio of IC50 at Angiotensin II type 1 and angiotensin II type 2 receptors. In kind it is protein assay. In short, it runs like this: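 AT2 IC50 divided by AT1 IC50. Both come from [125I][Sar1,Ile8]Ang II displacement on rat adrenal membrane homogenates, with 10^-6 M losartan (AT2) or 10^-6 M PD123177 (AT1) present. Each was run in duplicate.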

The target in test [3] is T3, Angiotensin II receptor (AT-1) type-1 (Rattus norvegicus, UniProt P29089+P25095).
T3 sequence (P29089 whole entry): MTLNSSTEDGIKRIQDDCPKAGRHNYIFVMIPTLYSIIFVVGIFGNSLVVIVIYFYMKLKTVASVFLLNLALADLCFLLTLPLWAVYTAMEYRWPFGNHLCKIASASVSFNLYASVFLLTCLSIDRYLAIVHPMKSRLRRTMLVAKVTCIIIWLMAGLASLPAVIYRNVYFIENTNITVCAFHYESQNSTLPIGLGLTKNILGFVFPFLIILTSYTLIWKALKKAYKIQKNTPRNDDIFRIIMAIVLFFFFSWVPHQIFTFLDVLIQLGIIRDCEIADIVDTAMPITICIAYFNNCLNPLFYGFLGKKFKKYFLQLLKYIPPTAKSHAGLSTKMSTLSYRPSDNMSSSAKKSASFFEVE
T3 sequence (P25095 whole entry): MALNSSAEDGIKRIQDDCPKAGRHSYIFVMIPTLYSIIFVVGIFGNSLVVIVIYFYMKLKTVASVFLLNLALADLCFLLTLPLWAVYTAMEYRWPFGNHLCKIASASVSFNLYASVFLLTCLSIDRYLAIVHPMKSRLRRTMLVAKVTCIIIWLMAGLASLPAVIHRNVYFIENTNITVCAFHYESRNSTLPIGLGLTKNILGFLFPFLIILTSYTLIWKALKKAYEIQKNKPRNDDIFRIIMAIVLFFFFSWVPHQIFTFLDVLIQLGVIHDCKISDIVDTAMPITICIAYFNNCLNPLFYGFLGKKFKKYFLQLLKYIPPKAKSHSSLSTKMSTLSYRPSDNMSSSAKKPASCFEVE
Briefly: Inhibition of [125I]-[Sar1,Ile8]Ang II binding at rat angiotensin II (type 1) receptor. In kind it is protein assay. In short, it runs like this: (§2)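 Rat isolated adrenal membrane homogenates with 10^-6 M PD123177 present to isolate the AT1 site. Radioligand is [125I][Sar1,Ile8]Ang II. IC50 is the concentration giving 50% displacement of total specifically bound radioligand. Run in duplicate against DuP 753 and saralasin as internal standards. Intraassay variability 5%, interassay 20%.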

Test [4] deals with Rattus norvegicus. The experiment in a line: Effective dose to lower blood pressure by 30 mmHg in renal hypertensive rats on peroral administration. In kind it is functional. The following applies: po. A digest of the protocol:
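Conscious renal artery-ligated hypertensive rats were dosed orally; vehicle was 0.05 mg/mL Na2CO3 in 0.5% methocel. Mean arterial pressure was monitored, n=6-9 per group. ED30 is the dose that lowers blood pressure by 30 mmHg.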

The target of test [5] is T2, Angiotensin II receptor (Rattus norvegicus). Briefly: Relative inhibition of angiotensin II type 2 and angiotension II type 1 receptors in modified assay. In kind it is protein assay. A digest of the protocol: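 Rat adrenal membrane homogenates with [125I][Sar1,Ile8]Ang II as radioligand. AT1 sites were measured with 10^-6 M PD123177 present and AT2 sites with 10^-6 M losartan present. IC50 is the concentration giving 50% displacement of specifically bound radioligand, run in duplicate against DuP 753 and saralasin standards. Intra-assay variability was 5% and inter-assay 20%. The value is the AT2 IC50 divided by the AT1 IC50.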

The target of test [6] is T1, Type-2 angiotensin II receptor. The experiment in a line: Inhibitory concentration against Angiotensin II receptor type 2 with [125I]-[Sar1,Ile8]Ang II. A digest of the protocol:
as §1

Test [7] has as its target T3, Angiotensin II receptor (AT-1) type-1. Briefly: Inhibitory concentration against Angiotensin II receptor type 1 with [125I]-[Sar1,Ile8]Ang II. Format: protein assay. A digest of the protocol:
as §2

Test [8] has as its target T2, Angiotensin II receptor (Rattus norvegicus). The experiment in a line: Relative inhibition of angiotensin II receptor types 1 and 2. In kind it is protein assay.

For `CCCc1nc(CC)c(C(=O)CCN(C(=O)c2cccnc2)c2ccccn2)n1Cc1ccc(-c2ccccc2S(=O)(=O)NC(=O)OCCC(C)C)cc1F`, the results for the IC50 in test [1] and in test [3] were 0.16 nM and 0.52 nM, respectively. In addition, the IC50 ratio in test [2] was 0.31. In addition, the ED30 in test [4] was 0.9 mg/kg.

Regarding `CCCC(=O)N(CCC(=O)c1c(CC)nc(CCC)n1Cc1ccc(-c2ccccc2S(=O)(=O)NC(=O)OCCC(C)C)cc1F)c1cccnc1`, the IC50 (commonly the concentration at which inhibition is half-maximal) in test [1] stood at 0.25 nM; in test [3], 0.32 nM. In addition, the IC50 ratio in test [2] was determined as 0.78. This compound registered an ED30 in test [4] of 0.27 mg/kg.

As for `CCCc1nc(CC)c(C(=O)CCN(C(=O)c2ccncc2)c2ccccc2)n1Cc1ccc(-c2ccccc2S(=O)(=O)NC(=O)OCCC(C)C)cc1F`, the results for the IC50 in test [1] and in test [3] were 0.1 nM and 0.4 nM, respectively. Further, in test [2], the IC50 ratio is 0.25. In test [4], this compound registered an ED30 of less than 3 mg/kg.

As to `CCCCOC(=O)NS(=O)(=O)c1ccccc1-c1ccc(Cn2c(CCC)nc(CC)c2C(C)=O)c(F)c1`, the IC50 in test [1] was 1 nM; in test [3], 1 nM; in test [6], 10 nM; in test [7], 0.09 nM. For the same compound, the IC50 ratio in test [5] turned out to be 111; in test [2], 1.

`CCCc1nc(CC)c(C(=O)OC)n1Cc1ccc(-c2ccccc2S(=O)(=O)NC(=O)OCCC(C)C)cc1F`: the IC50 was found to be 3 nM in test [1], 1 nM in test [3], 40 nM in test [6] and 0.1 nM in test [7]. Further, the IC50 ratio in test [8] came to 3.

`CCCCOC(=O)NS(=O)(=O)c1ccccc1-c1ccc(Cn2c(CCC)nc(CC)c2C(=O)OC)c(Cl)c1`: the IC50 ratio in test [2] turned out to be 231; in test [8], 2.3. Further, the IC50 in test [3] is 3 nM; in test [6], 37 nM; in test [7] it was 0.16 nM.

As for `CCCc1nc(CC)c(C(=O)CCN(C(=O)CC)c2cccnc2)n1Cc1ccc(-c2ccccc2S(=O)(=O)NC(=O)OCCC(C)C)cc1F`, the results for the 50% inhibitory concentration (IC50) in test [1] and in test [3] were 0.49 nM and 0.45 nM, respectively. Further, the IC50 ratio in test [2] amounted to 1.09. Moreover, the ED30 in test [4] amounted to 0.26 mg/kg.

For the compound `CCCc1nc(CC)c(C(=O)CCN(C(C)=O)c2cccnc2)n1Cc1ccc(-c2ccccc2S(=O)(=O)NC(=O)OCCC(C)C)cc1F`, the IC50 was 3 nM in test [1] and 0.4 nM in test [3]. Moreover, in test [2], the IC50 ratio was 7.5.

Regarding `CCCc1nc(CC)c(C(=O)CCN(C(=O)C(C)C)c2cccnc2)n1Cc1ccc(-c2ccccc2S(=O)(=O)NC(=O)OCCC(C)C)cc1F`, the IC50 in test [1] amounted to 1 nM; in test [3], 0.3 nM. In test [2], the IC50 ratio was determined as 3.3.

In the case of `CCCc1nc(CC)c(C(=O)CCN(C(=O)c2cccnc2)c2cccnc2)n1Cc1ccc(-c2ccccc2S(=O)(=O)NC(=O)OCCC(C)C)cc1F`, the IC50 was found to be 0.22 nM in test [1] and 0.5 nM in test [3]. For the same compound, the IC50 ratio in test [2] is 0.44. The compound further displayed an ED30 in test [4] of 0.26 mg/kg.

On to `CCCc1nc(CC)c(C(=O)CCN(C(=O)c2cccnc2)c2cccnc2)n1Cc1ccc(-c2ccccc2S(=O)(=O)NC(=O)OCCC(C)C)cc1`, for which the concentration for half-maximal inhibition (IC50) in test [1] is 1 nM; in test [3], 0.3 nM. Besides, the IC50 ratio in test [2] is 3.3.

Regarding `CCCCOC(=O)NS(=O)(=O)c1ccccc1-c1ccc(Cn2c(CCC)nc(CC)c2C(=O)CCN(C(=O)c2ccccc2)c2ccccc2)c(F)c1`, the values for the IC50 in test [1] and in test [3] were 0.18 nM and 0.25 nM, respectively. Also, the IC50 ratio in test [2] is 0.7. The ED30 in test [4] was 1.57 mg/kg.

On to `CCCc1nc(CC)c(C(=O)CCN(C(=O)c2ccncc2)c2cccnc2)n1Cc1ccc(-c2ccccc2S(=O)(=O)NC(=O)OCCC(C)C)cc1F`, for which the values for the IC50 in test [1] and in test [3] were 1 nM and 0.7 nM, respectively. In addition, the IC50 ratio in test [2] is 1.4. In test [4], this compound returned an ED30 of 0.4 mg/kg.

Consider `CCCCOC(=O)NS(=O)(=O)c1ccccc1-c1ccc(Cn2c(CCC)nc(CC)c2C(=O)CCN(CCCC)C(=O)c2ccccc2)c(F)c1`, for which the IC50 worked out at 10 nM in test [1] and 0.3 nM in test [3]. For the same compound, the IC50 ratio in test [2] amounted to 33.

Turning to `CCCC(=O)N(CCC(=O)c1c(CC)nc(CCC)n1Cc1ccc(-c2ccccc2S(=O)(=O)NC(=O)OCCC(C)C)cc1)c1cccnc1`, the IC50 in test [1] is 1 nM; in test [3] it was 0.4 nM. Further, the IC50 ratio in test [2] came to 2.5.

Turning to `CCCCOC(=O)NS(=O)(=O)c1ccccc1-c1ccc(Cn2c(CCC)nc(CC)c2C(=O)CCN(C(=O)CCC)c2ccccc2)c(F)c1`, the IC50 in test [1] is 0.15 nM; in test [3], 0.2 nM. Besides, the IC50 ratio in test [2] is 0.75. In addition, the ED30 in test [4] turned out to be 1.5 mg/kg.

Take `CCCc1nc(CC)c(C(=O)CCN(C(=O)c2ccccc2)c2ccccc2)n1Cc1ccc(-c2ccccc2S(=O)(=O)NC(=O)OCCC(C)C)cc1F`: the values for the IC50 in test [1] and in test [3] were 0.06 nM and 0.1 nM, respectively.

Values taken from ChEMBL document CHEMBL1128745 (J Med Chem, 1995).
